# Measured values from ChEMBL document CHEMBL1129597, “2-[2'-(Dimethylamino)ethyl]-1,2-dihydro- 3H-dibenz[de,h]isoquinoline-1,3-diones with substituents at positions 4, 8, 9, 10, and 11. Synthesis, antitumor activity, and quantitative structure-activity relationships” (J Med Chem, 1996).
# Tests used:
# [1] = species: Mus musculus; assay: Percent increase in life span when given at a dose in P388 leukemia cells of mice (Positive control for compound 44); type: functional
# In short: (§1)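 P388 leukemia in mice, standard NCI protocol: 10^6 leukemia cells given ip; compound given ip in equal doses on days 1, 5 and 9. Highest dose used was 10% below the LD10 for acute toxicity in that mouse species. %ILS = 100 × (treated life span − control life span)/control life span, reported at the highest nontoxic dose.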
# [2] = species: Rattus norvegicus; assay: Cardiotoxicity measured by the ATP/protein ratio compared with untreated controls using neonatal rat heart myocyte assay.; type: functional
# In short: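 Neonatal rat heart myocytes exposed to drug for 1 h. The ATP/protein ratio was measured versus untreated control myocytes. IC50 is the concentration reducing this ratio to 50% of control.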
# [3] = species: Mus musculus; assay: Percent increase in life span when given at a dose in P388 leukemia cells of mice (Positive control for compounds 15,34 and amonafide); type: functional; in short: as §1
# [4] = tested on: UACC-375; assay: Antitumor activity against human melanoma UACC375 cell line.; type: functional, cell-based
# In short: (§2)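 Cultured human tumor cells (melanoma UACC375, ovarian OVCAR3) under continuous drug exposure. Growth was read by sulforhodamine or MTT assay. Five concentrations per analogue, six determinations per concentration. IC50 values were derived from these.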
# [5] = tested on: L1210; assay: Antitumor activity against sensitive L1210 murine leukemia cell lines.; type: functional, cell-based; conditions: Mus musculus
# In short: (§3)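 Murine L1210 leukemia cells, sensitive or MDR subline, in culture. Continuous drug exposure during MTT assay. Five concentrations per analogue, six determinations per concentration. The IC50 was derived.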
# [6] = tested on: L1210; assay: Antitumor activity against murine leukemia L1210 cell line.; type: functional, cell-based; conditions: Mus musculus; in short: as §3
# [7] = tested on: WiDr; assay: Activity against human colon carcinoma multi drug resistant (MDR)-WiDr cell line.; type: functional, cell-based
# [8] = tested on: WiDr; assay: Compound was tested for antitumor activity against The compound tested for activity against Human colon carcinoma sensitive WiDr cell line.; type: functional, cell-based
# [9] = tested on: A549; assay: Activity against A549 cancer cell line.; type: functional, cell-based; conditions: Homo sapiens
# [10] = (§4) The quotient of the IC50 in the myocytes divided by the mean IC50 in the three cell lines; type: functional
# In short: (§5)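 Calculated index: the myocyte IC50 divided by the mean IC50 across three tumor lines (sensitive L1210, melanoma UACC375, ovarian OVCAR3).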
# [11] = tested on: MCF7; assay: Antitumor activity against human mammary carcinoma mitoxantrone-resistant […] breast cell line.; type: functional, cell-based
# [12] = tested on: MCF7; assay: Antitumor activity against human mammary carcinoma doxorubicin-resistant […] breast cell line.; type: functional, cell-based
# [13] = tested on: MCF7; assay: Antitumor activity against human mammary carcinoma sensitive […] breast cell line.; type: functional, cell-based
# [14] = tested on: OVCAR-3; assay: Antitumor activity against human ovarian OVCAR-3 cell lines.; type: functional, cell-based; in short: as §2
# [15] = tested on: WiDr; assay: Activity against human colon carcinoma sensitive WiDr cell line.; type: functional, cell-based
# [16] = as §4; type: ADME, cell-based; conditions: myocytes versus three cell lines; read-out: Toxicity ratio; in short: as §5
# [17] = tested on: L1210; assay: Compound was tested for antitumor activity against l. Sensitive leukemia cell lines (L1210).; type: functional, cell-based; conditions: Mus musculus; in short: as §3
# [18] = tested on: WiDr (Homo sapiens); assay: Compound was tested for antitumor activity against The compound tested for activity against Human colon carcinoma sensitive WiDr cell line.
# [19] = tested on: L1210; assay: Compound was tested for antitumor activity against Murine leukemia cell line (L1210).; type: functional, cell-based; conditions: Mus musculus; in short: as §3
# [20] = tested on: OVCAR-3; assay: Compound was tested for antitumor activity against. Human ovarian (OVCAR-3) cell lines.; type: functional, cell-based
# [21] = tested on: MCF7; assay: Compound was tested for antitumor activity against Human mammary carcinoma Doxorubicin resistant […] breast cell line.; type: functional, cell-based
# [22] = tested on: WiDr; assay: Compound was tested for antitumor activity against The compound tested for activity against Human colon carcinoma, Multi Drug resistant(MDR) WiDr - cell line.; type: functional, cell-based
# [23] = tested on: MCF7; assay: Compound was tested for antitumor activity against Human mammary carcinoma sensitive cell line ([…] breast).; type: functional, cell-based
# [24] = tested on: WiDr; assay: The compound tested for activity againstHuman colon carcinoma sensitive WiDr cell line.; type: functional, cell-based; conditions: Homo sapiens
# [25] = tested on: MCF7; assay: Compound was tested for antitumor activityHuman mammary carcinoma Doxorubicin resistant […] breast cell line.; type: functional, cell-based; conditions: Homo sapiens
SMILES,IC50 [4],IC50 [5],IC50 [6],IC50 [7],IC50 [9],IC50 [12],IC50 [13],IC50 [14],IC50 [15],IC50 [19],IC50 [2],Toxicity ratio [10],IC50 [11],further results
COc1cccc2c1C(=O)c1c(O)c3c(c(O)c1C2=O)C[C@@](O)(C(=O)CO)C[C@@H]3O[C@H]1C[C@H](N)[C@H](O)[C@H](C)O1 [DOXORUBICIN],,,,,,,,,,,10200 nM,,,ILS [1]: 72%; ILS [3]: 113%
CN(C)CCN1C(=O)c2c(Cl)ccc3cc4ccccc4c(c23)C1=O,332 nM,10 nM,,,12 nM,,50 nM,,,15 nM,900 nM,5.2,60 nM,IC50 [18]: 90 nM; IC50 [20]: 180 nM; IC50 [21]: 85 nM; IC50 [22]: 190 nM
Cc1ccc2cc3ccccc3c3c2c1C(=O)N(CCN(C)C)C3=O,176 nM,54 nM,,120 nM,34 nM,,,122 nM,,68 nM,1360 nM,12,140 nM,IC50 [21]: 330 nM; IC50 [23]: 390 nM; IC50 [24]: 60 nM
CN(C)CCN1C(=O)c2c(O)ccc3cc4ccccc4c(c23)C1=O,7550 nM,6740 nM,,4700 nM,820 nM,,1200 nM,5500 nM,2220 nM,14800 nM,> 135000 nM,>20,1500 nM,IC50 [25]: 2800 nM

# Continued, in another order:
IC50 [4],IC50 [5],IC50 [6],IC50 [7],IC50 [9],IC50 [12],IC50 [13],IC50 [14],IC50 [15],IC50 [19],SMILES,IC50 [2],Toxicity ratio [10],IC50 [11],further results
77 nM,25 nM,50 nM,120 nM,61 nM,100 nM,32 nM,77 nM,,,CCOc1ccc2cc3cccc4c3c(c2c1)C(=O)N(CCN(C)C)C4=O,11300 nM,188,15 nM,IC50 [8]: 100 nM
77 nM,,18 nM,110 nM,22 nM,80 nM,60 nM,39 nM,20 nM,,CN(C)CCN1C(=O)c2cccc3cc4c(Cl)cccc4c(c23)C1=O,1030 nM,,19 nM,selectivity ratio [16]: 22.8
4 nM,,6.7 nM,20 nM,7.1 nM,20 nM,13 nM,22 nM,17 nM,,CN(C)CCN1C(=O)c2cccc3cc4cc(O)ccc4c(c23)C1=O,404 nM,40.4,17 nM,IC50 [17]: 5.4 nM
